# TRPC4 inh: TRPC4 (mouse) channel inhibition; Q9QUQ5; AID 2247; HEK293 TRPC4beta/mu-opioid, DAMGO-evoked Fluo4 calcium flux; stronger effect = lower value; 0.39% of 300,000 active; B-score at 10 µM;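 active = B-score over 3 SD under the library average, no early fluorescence shift, positive overall ratio signal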
#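 System: stable TRPC4beta/mu-opioid receptor HEK293 cells; Dosing: single-point compound dosing; Measured by: Fluo4 Ca2+ flux fluorescence; Read-out basis: per-well B score of integrated baseline-normalized Fluo4 ratio.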
# Kir21 inh: blocks the mouse Kir2.1 inward-rectifier potassium channel; 0.85% of 310,000 active; B-score at 10 µM; P35561; HEK293-Kir2.1, FluxOR thallium flux fluorescence; stronger effect = lower value;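 active = fluorescence ratio B-score at or below minus 3 SD of library scores, with starting-brightness B-score within 2 SD, cut at about -4.2 in these data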;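 note: channel flux triggered by added potassium and thallium sulfate stimulus; B-score of peak minus minimum fluorescence over baseline after thallium stimulus; more negative B-score means stronger Kir2.1 block with less thallium influx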
# Target sequence (P35561 whole entry, looked up): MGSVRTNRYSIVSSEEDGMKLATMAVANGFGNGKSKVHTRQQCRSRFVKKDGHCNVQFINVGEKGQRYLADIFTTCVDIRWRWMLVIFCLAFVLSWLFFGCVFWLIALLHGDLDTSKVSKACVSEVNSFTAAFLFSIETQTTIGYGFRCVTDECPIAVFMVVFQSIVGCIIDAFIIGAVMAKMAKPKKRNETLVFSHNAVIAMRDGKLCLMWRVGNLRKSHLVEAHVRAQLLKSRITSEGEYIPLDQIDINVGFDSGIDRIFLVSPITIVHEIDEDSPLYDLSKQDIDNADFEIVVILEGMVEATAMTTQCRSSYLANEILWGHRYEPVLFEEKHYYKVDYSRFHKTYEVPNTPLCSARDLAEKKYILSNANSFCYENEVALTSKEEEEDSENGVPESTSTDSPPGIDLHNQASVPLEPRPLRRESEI
# TRPC4 act: TRPC4 (mouse) channel activation; Q9QUQ5; HEK293 TRPC4beta/mu-opioid, Fluo4 calcium fluorescence; stronger effect = higher value; B-score at 10 µM; 0.49% of 310,000 active; AID 2237;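 active = B-score above 5 SD of library B-scores, and initial fluorescence ratio not above library mean plus 5 SD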;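 note: positive B-score marks a calcium rise read as TRPC4 activation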
#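 Test system: HEK293 cells stably co-expressing mouse TRPC4beta and mu-opioid receptor | Schedule: Fluo4 dye loading 45 min at room temperature, 110 s recording | Measured by: Kinetic Fluo4 calcium fluorescence, 5 s baseline at 1 Hz | Evaluation: B score of integrated ratio | Controls: Buffer (low) and maximal DAMGO (high)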
# TRPC4 potent: allosterically enhances the mouse TRPC4 cation channel; Q9QUQ5; 0.42% of 310,000 active; B-score at 10 µM; HEK293 TRPC4beta/mu-opioid, DAMGO EC20, Fluo-4 Ca2+ flux; stronger effect = higher value;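 active = B-score of calcium response area above 5 SD of library B-scores, with initial fluorescence ratio within 5 SD of library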
# TRPC6 inhibitor: mouse TRPC6 channel inhibition; HEK293-TRPC6, membrane potential dye, ACh-evoked depolarization; stronger effect = lower value; AID 2553; B-score at 10 µM; 1.1% of 310,000 active;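 active = B-score under library mean minus 3 SD, initial fluorescence not abnormally high, positive integrated signal ratio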;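 note: B-score derived from integrated fluorescence ratio over the kinetic read; more negative B-score means stronger inhibition of depolarization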
# TRPC6 activator: activators of mouse TRPC6 channel | B-score at 10 µM | 0.13% of 310,000 active | HEK293-TRPC6 membrane potential dye fluorescence; stronger effect = higher value | AID 2550 | Q61143;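 active = B-score of the integrated fluorescence ratio above library mean plus 3 SD, and starting fluorescence ratio within library mean plus 5 SD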;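 note: higher score means more depolarization so channel activation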
# Hits are given with their value; . = inactive. Most compounds without a hit are left out; they make up all but 2.9% or so of the library.
SMILES,TRPC4 inh,Kir21 inh,TRPC4 act,TRPC4 potent,TRPC6 inhibitor,TRPC6 activator
CC1CCN(c2nc(Cl)nc(Nc3ccc([N+](=O)[O-])cc3)n2)CC1,.,.,.,47,.,.
Cc1ccc(OCCNCc2ccccc2)c(C)c1,.,-4.6,.,.,.,.
O=C(COCc1cc(-c2ccc3c(c2)OCO3)on1)N1CCN(c2cccc(C(F)(F)F)c2)CC1,.,.,.,.,.,.
CCc1cc(C(=O)Nc2cc(Cl)ccc2N2CCN(C)CC2)sc1C,.,.,.,.,.,.
CCCCOC(=O)c1ccc(NC(=S)NC(=O)c2ccco2)cc1,.,.,.,.,.,.
Cc1sc2ccc3sccc3c2[n+]1C,.,.,.,.,-5.4,.
COc1cccc(-n2c(CCn3nc(C)c([N+](=O)[O-])c3C)n[nH]c2=S)c1,.,.,.,.,.,.
COC(=O)c1ccc(/C=N/N2CCN(Cc3ccc(C)cc3C)CC2)cc1,.,.,.,16,.,.
Cc1nn(C(=O)c2cccc([N+](=O)[O-])c2)c(C)c1Sc1ccccc1,-6,-4.35,.,.,.,.
O=S(=O)(c1ccccc1)N1CCN(C/C=C/c2ccccc2)CC1,-6,.,.,.,.,.
CCN(CC(=O)Nc1ccccc1C(F)(F)F)C(=O)c1cc(S(=O)(=O)N2CCCCCC2)ccc1OC,.,.,.,.,.,.
O=C(CSc1ccccn1)N1CCN(c2ncc(C(F)(F)F)cc2Cl)CC1,.,.,49,.,.,.
COc1ccc(OC)c(/C=N/n2c(-c3n[nH]c4c3CCC4)n[nH]c2=S)c1,.,.,.,.,.,.
Cc1ccc(OS(=O)(=O)c2ccc(N3C(=O)CCC3=O)cc2)cc1,.,.,.,.,.,.
CCC(C)n1c(=N)c(C#N)cc2c(=O)n3ccccc3nc21 (configuration not stated),.,.,.,.,.,.
COc1cc(C2NC(=O)C(C#N)=C(Nc3cccc(C)c3)S2)ccc1O (configuration not stated),.,.,.,.,.,.
COc1ccccc1CNCc1cc(Br)ccc1OC,.,-6,.,.,.,.
CCc1ccc(CNc2ccc3c(c2)ncn3CC)cc1,.,.,.,.,-5,.
COc1ccc(N2CCN(c3cc(C)c4ccc(C)cc4n3)CC2)cc1,.,.,.,12,.,.
C=CCN1C(=O)C2C(C(=O)NC3CCCC3)C3(C)C=CC2(O3)C1C(=O)NC1CCCC1 (configuration not stated),.,.,.,.,.,.
Cc1ccccc1C(=O)N1CCC(C(=O)Nc2ccc(S(=O)(=O)N3CCCCC3)cc2)CC1,.,.,.,.,.,.
C/C=C/c1ccc(OCCOCCNCc2ccccc2)c(OC)c1,.,-6.2,.,.,.,.
Cc1cccc(-c2nnc(SCc3nc4ccccc4[nH]3)n2Cc2ccco2)c1,-7,.,.,.,.,.
CN(C)CCNC(=O)c1ccc(COc2ccc(Cl)cc2Cl)cc1,.,-4.8,.,.,.,.
Oc1c(CN2CCCCC2)cc(Br)c2cccnc12,-7,.,.,.,.,.
SMILES,TRPC4 inh,Kir21 inh,TRPC4 act,TRPC4 potent,TRPC6 inhibitor,TRPC6 activator
CN(C)/C=C(\C#N)C(=O)N/N=C/c1ccc(Cl)cc1,.,.,.,.,.,.
CSc1nc(C(C)C)ccc1CNC(=O)CC(C)c1ccccc1 (configuration not stated),.,.,.,.,.,.
CC1CCN(S(=O)(=O)c2cc(Cl)ccc2Br)CC1,.,.,.,.,.,.
Cc1ccc(OCC(=O)NCc2cccs2)c([N+](=O)[O-])n1,.,.,.,.,.,.
CCCN1CCN(C(=O)Cn2c(=O)oc3cc(S(=O)(=O)NCc4ccccc4)ccc32)CC1,.,.,104,.,.,.
COc1ccccc1CNCC(=O)NCc1ccc(C)cc1,.,.,.,.,.,.

# Screening results: PubChem BioAssay, Johns Hopkins Ion Channel Center
